ChEMBL document CHEMBL1145212, “Fluorinated diaryl sulfides as serotonin transporter ligands: synthesis, structure-activity relationship study, and in vivo evaluation of fluorine-18-labeled compounds as PET imaging agents” (J Med Chem, 2005)

Assays:
Rattus norvegicus [1] = species: Rattus norvegicus; assay: Regional uptake of [18F]AFA in hippocampus of rat pretreated with compound 7d; n=3; format: functional, organism-based; details: tested as the 18F-labelled form
Rattus norvegicus [2] = species: Rattus norvegicus; assay: Regional uptake of [18F]-AFA in blood of rat pretreated with compound citalopram; n=3; format: functional, organism-based; details: tested as the 18F-labelled form
Outline: (§1)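 Male Sprague-Dawley rats, three per group, received blocker (2 mg/kg iv in saline) or saline only (controls) 10–15 min before about 20 µCi of tail-vein F-18 radioligand. Killed 60 min after tracer. Blood and brain regions weighed and gamma-counted. %ID/g was decay- and tail-corrected; mean ± SD.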

Rattus norvegicus [3] = species: Rattus norvegicus; assay: Regional uptake of [18F]AFA in blood of rat pretreated with compound nisoxetine; n=3; format: functional, organism-based; details: tested as the 18F-labelled form; outline: as §1
Rattus norvegicus [4] = species: Rattus norvegicus; assay: Regional uptake of [18F]AFA in frontal cortex of rat pretreated with compound 7d; n=3; format: functional, organism-based; details: tested as the 18F-labelled form
Rattus norvegicus [5] = species: Rattus norvegicus; assay: Regional uptake of [18F]-AFA in striatum of rat pretreated with compound GBR-12935; n=3; format: functional, organism-based; details: tested as the 18F-labelled form; outline: as §1
Rattus norvegicus [6] = species: Rattus norvegicus; assay: Regional uptake of [18F]AFA in thalamus of rat pretreated with compound GBR-12935; n=3; format: functional, organism-based; details: tested as the 18F-labelled form; outline: as §1
Rattus norvegicus [7] = species: Rattus norvegicus; assay: Regional uptake of [18F]AFA in striatum of rat pretreated with compound citalopram; n=3; format: functional, organism-based; details: tested as the 18F-labelled form; outline: as §1
Rattus norvegicus [8] = species: Rattus norvegicus; assay: Regional uptake of [18F]AFA in striatum of rat pretreated with compound nisoxetine; n=3; format: functional, organism-based; details: tested as the 18F-labelled form; outline: as §1
Rattus norvegicus [9] = species: Rattus norvegicus; assay: Regional uptake of [18F]AFA in thalamus of rat pretreated with compound citalopram; n=3; format: functional, organism-based; details: tested as the 18F-labelled form; outline: as §1
Rattus norvegicus [10] = species: Rattus norvegicus; assay: Regional uptake of [18F]AFA in thalamus of rat pretreated with compound nisoxetine; n=3; format: functional, organism-based; details: tested as the 18F-labelled form; outline: as §1
Rattus norvegicus [11] = species: Rattus norvegicus; assay: Regional uptake of [18F]AFA in hippocampus of rat pretreated with compound GBR-12935; n=3; format: functional, organism-based; details: tested as the 18F-labelled form; outline: as §1
Rattus norvegicus [12] = species: Rattus norvegicus; assay: Regional uptake of [18F]AFA in cerebellum of rat pretreated with compound citalopram; n=3; format: functional, organism-based; details: tested as the 18F-labelled form; outline: as §1
Rattus norvegicus [13] = species: Rattus norvegicus; assay: Regional uptake of [18F]AFA in cerebellum of rat pretreated with compound nisoxetine; n=3; format: functional, organism-based; details: tested as the 18F-labelled form; outline: as §1
Rattus norvegicus [14] = species: Rattus norvegicus; assay: Regional uptake of [18F]AFA in hypothalamus of rat pretreated with compound GBR-12935; n=3; format: functional, organism-based; details: tested as the 18F-labelled form; outline: as §1
Rattus norvegicus [15] = species: Rattus norvegicus; assay: Regional uptake of [18F]AFA in hippocampus of rat pretreated with compound citalopram; n=3; format: functional, organism-based; details: tested as the 18F-labelled form; outline: as §1
Rattus norvegicus [16] = species: Rattus norvegicus; assay: Regional uptake of [18F]AFA in hippocampus of rat pretreated with compound nisoxetine; n=3; format: functional, organism-based; details: tested as the 18F-labelled form; outline: as §1
Rattus norvegicus [17] = species: Rattus norvegicus; assay: Regional uptake of [18F]AFA in frontal cortex of rat pretreated with compound GBR-12935; n=3; format: functional, organism-based; details: tested as the 18F-labelled form; outline: as §1
Rattus norvegicus [18] = species: Rattus norvegicus; assay: Regional uptake of [18F]-AFA in hypothalamus of rat pretreated with compound nisoxetine; n=3; format: functional, organism-based; details: tested as the 18F-labelled form; outline: as §1
Rattus norvegicus [19] = species: Rattus norvegicus; assay: Regional uptake of [18F]AFA in frontal cortex of rat pretreated with compound citalopram; n=3; format: functional, organism-based; details: tested as the 18F-labelled form; outline: as §1
Rattus norvegicus [20] = species: Rattus norvegicus; assay: Regional uptake of [18F]AFA in frontal cortex of rat pretreated with compound nisoxetine; n=3; format: functional, organism-based; details: tested as the 18F-labelled form; outline: as §1
[21] = biological target: Sodium-dependent serotonin transporter (Homo sapiens, UniProt P31645); assay: In vitro displacement of [3H]paroxetine from human serotonin transporter expressed in HEK293 cells; format: cell-based
Sodium-dependent serotonin transporter, sequence (P31645 whole entry): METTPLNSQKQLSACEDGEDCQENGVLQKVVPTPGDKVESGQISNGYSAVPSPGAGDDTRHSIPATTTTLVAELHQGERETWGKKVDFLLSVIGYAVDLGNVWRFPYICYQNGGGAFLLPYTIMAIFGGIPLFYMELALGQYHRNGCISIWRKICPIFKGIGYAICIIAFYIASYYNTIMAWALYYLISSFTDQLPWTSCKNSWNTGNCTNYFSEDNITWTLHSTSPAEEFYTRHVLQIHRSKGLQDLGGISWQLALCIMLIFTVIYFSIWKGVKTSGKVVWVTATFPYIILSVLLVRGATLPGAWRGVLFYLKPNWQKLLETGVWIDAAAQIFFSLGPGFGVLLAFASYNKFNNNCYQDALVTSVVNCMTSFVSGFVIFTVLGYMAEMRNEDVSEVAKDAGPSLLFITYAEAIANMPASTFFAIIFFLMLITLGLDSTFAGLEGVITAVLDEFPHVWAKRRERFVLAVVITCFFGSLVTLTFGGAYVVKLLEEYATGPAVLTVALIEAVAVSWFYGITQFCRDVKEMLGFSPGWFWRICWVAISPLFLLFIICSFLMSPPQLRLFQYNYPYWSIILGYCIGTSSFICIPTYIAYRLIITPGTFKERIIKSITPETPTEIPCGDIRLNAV

Rattus norvegicus [22] = species: Rattus norvegicus; assay: Regional uptake of [18F]AFA in hypothalamus of rat pretreated with compound 7d; n=3; format: functional, organism-based; details: tested as the 18F-labelled form
Rattus norvegicus [23] = species: Rattus norvegicus; assay: Regional uptake of [18F]AFA in cerebellum of rat pretreated with compound GBR-12935; n=3; format: functional, organism-based; details: tested as the 18F-labelled form; outline: as §1
Rattus norvegicus [24] = species: Rattus norvegicus; assay: Regional uptake of [18F]AFA in hypothalamus of rat pretreated with compound citalopram; n=3; format: functional, organism-based; details: tested as the 18F-labelled form; outline: as §1
Rattus norvegicus [25] = species: Rattus norvegicus; assay: Regional uptake of [18F]-AFM in thalamus of rat pretreated with compound 7d; n=3; details: tested as the 18F-labelled form

SMILES: CN(C)Cc1ccccc1Sc1ccc(CF)cc1N
- Uptake (Rattus norvegicus [1]): 0.13 %ID/g
- Uptake (Rattus norvegicus [2]): 0.12 %ID/g
- Uptake (Rattus norvegicus [3]): 0.11 %ID/g
- Uptake (Rattus norvegicus [4]): 0.12 %ID/g
- Uptake (Rattus norvegicus [5]): 0.7 %ID/g
- Uptake (Rattus norvegicus [6]): 0.74 %ID/g
- Uptake (Rattus norvegicus [7]): 0.12 %ID/g
- Uptake (Rattus norvegicus [8]): 0.58 %ID/g
- Uptake (Rattus norvegicus [9]): 0.16 %ID/g
- Uptake (Rattus norvegicus [10]): 0.65 %ID/g
- Uptake (Rattus norvegicus [11]): 0.59 %ID/g
- Uptake (Rattus norvegicus [12]): 0.08 %ID/g
- Uptake (Rattus norvegicus [13]): 0.13 %ID/g
- Uptake (Rattus norvegicus [14]): 0.87 %ID/g
- Uptake (Rattus norvegicus [15]): 0.13 %ID/g
- Uptake (Rattus norvegicus [16]): 0.47 %ID/g
- Uptake (Rattus norvegicus [17]): 0.76 %ID/g
- Uptake (Rattus norvegicus [18]): 0.73 %ID/g
- Uptake (Rattus norvegicus [19]): 0.11 %ID/g
- Uptake (Rattus norvegicus [20]): 0.72 %ID/g
- Ki [21]: 1.04 nM
- Uptake (Rattus norvegicus [22]): 0.17 %ID/g
- Uptake (Rattus norvegicus [23]): 0.13 %ID/g
- Uptake (Rattus norvegicus [24]): 0.18 %ID/g
- Uptake (Rattus norvegicus [25]): 0.17 %ID/g
